Reference: ChEMBL document CHEMBL4706607, “Anti-tubercular profile of new selenium-menadione conjugates against Mycobacterium tuberculosis H37Rv (ATCC 27294) strain and multidrug-resistant clinical isolates” (Eur J Med Chem, 2021)
In brackets after ≈: the same amount, converted by molar mass.

Legend:
[1] = system: Mycobacterium tuberculosis; test: Antimycobacterial activity against Mycobacterium tuberculosis H37Rv ATCC 27294 assessed as reduction in bacterial growth by resazurin reduction microplate assay; assay type: functional
Summary of the method: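 REMA in Middlebrook 7H9 broth with 10% ADC. Compounds dissolved at 1 mg/mL in DMSO and diluted to 50 μg/mL in broth containing 5% DMSO. Ten-point two-fold dilutions gave 25.0 to 0.05 μg/mL. Growth and sterility controls on each plate. MIC was the lowest concentration preventing the blue-to-pink change.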

[2] = Selectivity index, ratio of CC50 for African green monkey Vero cells to MIC for Mycobacterium tuberculosis CDCT-16; assay type: toxicity; settings: read-out: Selectivity Index
[3] = Cytotoxicity against African green monkey Vero cells assessed as reduction in cell viability incubated for 24 hrs by MTT assay; assay type: cell-based; settings: chlorocebus sabaeus
Summary of the method: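 Vero cells kept in DMEM with 4.5 mg/mL glucose and 10% inactivated FBS at 37 °C, 5% CO2. Seeded at 30,000 cells/well and grown 24 h, then exposed to 5, 10, 25 and 50 μM for 24 h. Control was medium with 1% DMSO. MTT 0.5 mg/mL in HBSS for 3 h; formazan dissolved in DMSO and read at 570–690 nm. CC50 taken from survival relative to untreated cells.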

[4] = Selectivity index, ratio of CC50 for African green monkey Vero cells to MIC for Mycobacterium tuberculosis H37Rv ATCC 27294; assay type: toxicity; settings: read-out: Selectivity Index
[5] = Selectivity index, ratio of CC50 for African green monkey Vero cells to MIC for Mycobacterium tuberculosis CDCT-27; assay type: toxicity; settings: read-out: Selectivity Index

Structure (SMILES) | MIC [1] | selectivity ratio [2] | CC50 at 24 h [3] | selectivity ratio [4] | selectivity ratio [5]
CC1=C(C[Se]C(=O)c2ccc(Cl)cc2)C(=O)c2ccccc2C1=O | > 10 µM |  |  |  | 
CC1=C(C[Se]C(=O)c2ccc(F)cc2)C(=O)c2ccccc2C1=O | 8 µM (≈ 3.1 µg/mL) | > 62.5 | > 50 µM | > 6.2 | > 16.1
COc1ccc(C(=O)[Se]CC2=C(C)C(=O)c3ccccc3C2=O)cc1 | > 10 µM |  |  |  | 
CCCCC(=O)[Se]CC1=C(C)C(=O)c2ccccc2C1=O | > 10 µM |  |  |  | 
CCc1ccc(C(=O)[Se]CC2=C(C)C(=O)c3ccccc3C2=O)cc1 | > 10 µM |  |  |  | 
CC1=C(C[Se]C(=O)c2ccccc2)C(=O)c2ccccc2C1=O | 2.1 µM (≈ 0.775 µg/mL) | > 62.5 | > 50 µM | > 23.8 | > 62.5
NNC(=O)c1ccncc1 [ISONIAZID] | 2.2 µM (≈ 0.302 µg/mL) |  | > 50 µM | > 22.7 | 
CCCC(C)C(=O)[Se]CC1=C(C)C(=O)c2ccccc2C1=O (centres undefined) | > 10 µM |  |  |  | 
CC1=C(C[Se]C(=O)c2ccc(C)cc2)C(=O)c2ccccc2C1=O | > 10 µM |  |  |  | 
CC1=C(C[Se]C(=O)c2ccccc2C)C(=O)c2ccccc2C1=O | 8.1 µM (≈ 3.1 µg/mL) | 2.5 | 7.7 µM | 0.9 | 2.5
